Calls of active or inactive are those of the source. The calls are words filed in the database; no cut-off is given here.
How the values were obtained:
Mus musculus [1] = assay: Anticonvulsant activity in Albino CF1 mouse upto 300 mg/kg, ip in maximal electroshock seizure test; type: functional, organism-based; set-up: dose 300 mg/kg
In short: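 Mice dosed i.p. (0.01 mL/g) at 30, 100 and 300 mg/kg. Electroshock challenge run 30 min and 4 h after dosing.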

Mus musculus [2] = assay: Anticonvulsant activity against subcutaneous pentylenetetrazole-induced seizure in Albino CF1 mouse at 100 mg/kg, ip after 0.5 hrs; type: functional, organism-based; set-up: dose 100 mg/kg
In short: (§1)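 Test compounds given i.p. to mice at 0.01 mL/g, at 30, 100 or 300 mg/kg. The seizure challenge followed at 0.5 h and at 4 h after dosing. The value recorded is the lowest dose that protected half or more of the mice. Where no activity was seen, the maximum dose given was 300 mg/kg.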

Mus musculus [3] = assay: Anticonvulsant activity against subcutaneous pentylenetetrazole-induced seizure in Albino CF1 mouse at 300 mg/kg, ip after 4 hrs; type: functional, organism-based; set-up: dose 300 mg/kg; in short: as §1
Mus musculus [4] = assay: Anticonvulsant activity against subcutaneous strychnine-induced seizure in Albino CF1 mouse at 300 mg/kg, ip after 0.5 hrs; type: functional, organism-based; set-up: dose 300 mg/kg; in short: as §1
Mus musculus [5] = assay: Anticonvulsant activity against intraperitoneal picrotoxin-induced seizure in Albino CF1 mouse at 100 mg/kg, ip after 0.5 hrs; type: functional, organism-based; set-up: dose 100 mg/kg
In short: (§2)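 Mice received the test compound by intraperitoneal injection at 30, 100 or 300 mg/kg. They were then challenged with intraperitoneal picrotoxin and scored for anticonvulsant protection 0.5 h or 4 h after dosing. The value recorded is the lowest dose that protected half or more of the mice. A dash means no activity up to 300 mg/kg.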

Mus musculus [6] = assay: Anticonvulsant activity against intraperitoneal picrotoxin-induced seizure in Albino CF1 mouse at 300 mg/kg, ip after 4 hrs; type: functional, organism-based; set-up: dose 300 mg/kg; in short: as §2
Mus musculus [7] = assay: Neurotoxicity in Albino CF1 mouse at 100 mg/kg, ip after 0.5 hrs by Rotarod test; type: toxicity, organism-based; set-up: dose 100 mg/kg, route intraperitoneal; details: in vivo
In short: (§3)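 Rotarod test in mice pre-trained to stay on the rod for two consecutive 90 s trials. Compounds given i.p. at 30, 100 or 300 mg/kg, with testing at 0.5 h and 4 h. Deficit was scored as failure to keep balance on the rod for 1 min in each of three trials. The value recorded is the lowest dose affecting half or more of the mice.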

Mus musculus [8] = assay: Neurotoxicity in Albino CF1 mouse at 300 mg/kg, ip after 4 hrs by Rotarod test; type: toxicity, organism-based; set-up: dose 300 mg/kg, route intraperitoneal; details: in vivo; in short: as §3
Mus musculus [9] = assay: Anticonvulsant activity against subcutaneous strychnine-induced seizure in Albino CF1 mouse at 300 mg/kg, ip after 4 hrs; type: functional, organism-based; set-up: dose 300 mg/kg; in short: as §1
Mus musculus [10] = assay: Anticonvulsant activity against subcutaneous pentylenetetrazole-induced seizure in Albino CF1 mouse at 300 mg/kg, ip after 0.5 hrs; type: functional, organism-based; set-up: dose 300 mg/kg; in short: as §1
Mus musculus [11] = assay: Anticonvulsant activity against subcutaneous strychnine-induced seizure in Albino CF1 mouse at 100 mg/kg, ip after 0.5 hrs; type: functional, organism-based; set-up: dose 100 mg/kg; in short: as §1
Mus musculus [12] = assay: Anticonvulsant activity against intraperitoneal picrotoxin-induced seizure in Albino CF1 mouse at 300 mg/kg, ip after 0.5 hrs; type: functional, organism-based; set-up: dose 300 mg/kg; in short: as §2
Mus musculus [13] = assay: Neurotoxicity in Albino CF1 mouse at 30 mg/kg, ip after 0.5 hrs by Rotarod test; type: toxicity, organism-based; set-up: dose 30 mg/kg, route intraperitoneal; details: in vivo; in short: as §3
Mus musculus [14] = assay: Anticonvulsant activity against subcutaneous pentylenetetrazole-induced seizure in Albino CF1 mouse at 100 mg/kg, ip after 4 hrs; type: functional, organism-based; set-up: dose 100 mg/kg; in short: as §1
Mus musculus [15] = assay: Anticonvulsant activity against intraperitoneal picrotoxin-induced seizure in Albino CF1 mouse at 30 mg/kg, ip after 0.5 hrs; type: functional, organism-based; set-up: dose 30 mg/kg; in short: as §2
Mus musculus [16] = assay: Anticonvulsant activity against intraperitoneal picrotoxin-induced seizure in Albino CF1 mouse at 100 mg/kg, ip after 4 hrs; type: functional, organism-based; set-up: dose 100 mg/kg; in short: as §2
Mus musculus [17] = assay: Anticonvulsant activity against subcutaneous pentylenetetrazole-induced seizure in Albino CF1 mouse at 30 mg/kg, ip after 4 hrs; type: functional, organism-based; set-up: dose 30 mg/kg; in short: as §1
Mus musculus [18] = assay: Neurotoxicity in Albino CF1 mouse at 300 mg/kg, ip after 0.5 hrs by Rotarod test; type: toxicity, organism-based; set-up: dose 300 mg/kg, route intraperitoneal; details: in vivo; in short: as §3
Mus musculus [19] = assay: Neurotoxicity in Albino CF1 mouse at 100 mg/kg, ip after 4 hrs by Rotarod test; type: toxicity, organism-based; set-up: dose 100 mg/kg, route intraperitoneal; details: in vivo; in short: as §3
Mus musculus [20] = assay: Anticonvulsant activity against subcutaneous pentylenetetrazole-induced seizure in Albino CF1 mouse at 30 mg/kg, ip after 0.5 hrs; type: functional, organism-based; set-up: dose 30 mg/kg; in short: as §1

SMILES	Activity (Mus musculus [1])	Activity (Mus musculus [2])	Activity (Mus musculus [3])	Activity (Mus musculus [4])	Activity (Mus musculus [5])	Activity (Mus musculus [6])	Activity (Mus musculus [7])	Activity (Mus musculus [8])	Activity (Mus musculus [9])	Activity (Mus musculus [10])	Activity (Mus musculus [11])	Activity (Mus musculus [12])	Activity (Mus musculus [13])	Activity (Mus musculus [14])	Activity (Mus musculus [15])	Activity (Mus musculus [16])	Activity (Mus musculus [17])	Activity (Mus musculus [18])	Activity (Mus musculus [19])	Activity (Mus musculus [20])
Cc1cc(NC(=O)CCCN2C(=O)c3ccccc3C2=O)ccc1Br	inactive	Active	inactive	inactive	Active	Active	Active	Active	inactive	–	–	–	–	–	–	–	–	–	–	–
O=C(CCCN1C(=O)c2ccccc2C1=O)Nc1ccc(Cl)cc1	inactive	–	inactive	–	–	inactive	–	Active	Active	inactive	Active	Active	Active	–	–	–	–	–	–	–
Cc1cccc(C)c1NC(=O)CCCN1C(=O)c2ccccc2C1=O	inactive	–	–	–	–	–	Active	Active	Active	inactive	Active	–	–	Active	Active	Active	–	–	–	–
Cc1c(Cl)cccc1NC(=O)CCCN1C(=O)c2ccccc2C1=O	inactive	–	–	Active	Active	Active	–	–	inactive	Active	–	–	–	–	–	–	Active	Active	Active	–
C/C(=N/NC(=O)CCCN1C(=O)c2ccccc2C1=O)c1ccc(C)cc1	inactive	–	inactive	inactive	–	inactive	Active	Not Active	inactive	–	–	Active	–	–	–	–	–	–	–	Active
